Assay results published in publication PMC11063762 (Molecular Cancer Therapeutics, 2024).
“Also recorded” adds a separate entry of the source.

Legend:
[1] = tested on: panel of receptors/transporters (n = 38); test: Off-target selectivity screening, receptor/transporter binding panel; conditions: up to 10 μmol/L
[2] = tested on: panel of enzymes (n = 6); test: Off-target selectivity screening, enzyme panel; format: biochemical; conditions: up to 10 μmol/L
[3] = target: T1, METAP2 (Homo sapiens, UniProt P50579); test: METAP2 aminopeptidase enzyme activity assay; format: biochemical
[4] = target: METAP1 (Homo sapiens, UniProt P53582); test: METAP1 aminopeptidase enzyme activity assay; format: biochemical; conditions: up to 1000 nmol/L
[5] = tested on: HUVEC; test: HUVEC proliferation; format: cell-based, human; conditions: 72 hours
Method in brief: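 HUVEC were grown in EBM-2/EGM-2 with 2% FBS and 2X gentamicin, seeded at 5,000 cells/well and left overnight. Compounds were diluted in DMSO, then in the same medium (final DMSO 0.1%). After 72 h at 37°C, CellTiter 96 Aqueous One reagent was added for 3 h at 37°C and A490 read. The mean A490 of highest-concentration wells was subtracted, and IC50 came from a four-parameter variable-slope log(inhibitor)-response fit.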

[6] = tested on: B16-F10 melanoma cells; test: B16-F10 syngeneic lung metastasis model; format: in vivo, mouse; conditions: TNP-470 30 mg/kg every other day x 6, day 15
Method in brief: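 Female C57BL/6NTac mice (8/group) received B16-F10 melanoma cells by tail vein. Cells were grown in DMEM with 5% FBS at 37°C under 5% CO2. Dosing began 24 h after injection: saline vehicle, test compound 25 mg/kg Q4D × 3, and a reference METAP2 inhibitor 30 mg/kg Q2D × 6. Lungs were excised on day 15 and visible metastases counted by stereomicroscope. Two-tailed Student t test.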

[7] = cited from earlier work
[8] = Long-term chemical stability at ambient conditions; format: physicochemical
[9] = Particle size by dynamic light scattering; format: physicochemical; conditions: 5% aqueous mannitol, monomodal
[10] = target: cathepsin S (CTSS) (Homo sapiens, UniProt P25774); test: Enzyme-mediated metabolism of SDX-7320 in vitro; format: in vitro ADME; conditions: 0.5 mg/mL SDX-7320, 37°C, LC/MS
[11] = tested on: cathepsin isoforms L, H, C, K, and B; test: Enzyme-mediated metabolism of SDX-7320 in vitro; format: in vitro ADME, human; conditions: 0.5 mg/mL SDX-7320, 37°C, LC/MS
[12] = target: T1, METAP2; test: In vitro competition binding to METAP2; conditions: competition with biotinylated SDX-9280
[13] = CNS exposure; format: in vivo; conditions: rat, intravenous, equimolar small molecule doses
Method in brief: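 Plasma and CSF levels of the small-molecule inhibitor were measured in rats after intravenous dosing of the polymer conjugate, the free inhibitor or a comparator inhibitor, all at equimolar small-molecule doses. CSF was sampled near plasma Tmax. For the rapidly metabolised comparator, its active metabolite (M-IV) was measured rather than the parent.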

[14] = Rat functional observation battery; format: in vivo; conditions: single dose 3, 10 and 30 mg/kg, 12 and 36 hours post-dose, GLP
Method in brief: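 Under GLP, male experimentally naïve CD [Crl:CD(SD)] rats, about 8 weeks old, received a single s.c. dose of 3, 10 or 30 mg/kg (ten/group). A functional observation battery was run pre-dose (day −1) and at 12 and 36 h post-dose. Mortality, clinical observations and body weights were also recorded.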

[15] = tested on: EO771 tumors; test: EO771 triple-negative breast cancer allograft model; format: in vivo, mouse; conditions: 24 mg/kg SC, Q4D
Method in brief: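 Female C57Bl/6j mice, ovariectomized at 4 weeks, had EO771 cells implanted into the fourth mammary fat pad at about 18 weeks under ether anesthesia. At about 20 mm3, mice (8/group) began s.c. vehicle (5% mannitol/water, Q4D) or test compound (24 mg/kg, Q4D × 4). Tumors were excised on day 15 and formalin-fixed, paraffin-embedded. Sections were immunostained for Ki67 or CD31, scored as positive cells per tissue area. Volume: two-way ANOVA with Sidak. Staining: unpaired t test.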

[16] = tested on: MDA-MB-231 tumors; test: MDA-MB-231 TNBC model in chick embryos; format: in vivo, chick embryo; conditions: 15, 90 μg
Method in brief: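 MDA-MB-231 cells were inoculated into fertilized White Leghorn eggs on embryonic day E9. From E11, embryos received vehicle, test compound (15 or 90 μg, every four days, two doses) or paclitaxel positive control (2.1 μg, every other day, four doses). Metastatic invasion into the lower chorioallantoic membrane was assessed. Tumors were dissected on E19.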

[17] = tested on: BT-474 tumors; test: BT-474 HER-2+, estrogen receptor-positive breast cancer xenograft model; format: in vivo, mouse; conditions: 6, 12 mg/kg, s.c., every four days
Method in brief: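 Female athymic nude mice got a 90-day 0.72 mg β-estradiol pellet s.c. Three days later, 2 × 10^7 cells in 50% Matrigel/50% RPMI1640 went into the fourth mammary fat pad. Mice were randomized at tumors >95 mm3 (8/group). Test compound, freshly prepared in 5% mannitol/water, was given s.c. Q4D × 9. Tumor volume was analysed by mixed-effects model with Dunnett comparisons.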

[18] = tested on: BT-474 tumors; test: RNA sequencing of BT-474 xenograft tumors; format: in vivo, mouse; conditions: 12 mg/kg, RNA-seq versus vehicle
Method in brief: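 Orthotopic BT-474 tumors came from estrogen-supplemented nude mice dosed s.c. every four days with 12 mg/kg test compound (n = 5) or vehicle (n = 6). At necropsy, tumor portions were snap-frozen and stored at −80°C for RNA isolation and sequencing. Differentially expressed genes versus vehicle were identified, then pathway enrichment analysis was run (pathways with P ≤ 0.01 reported).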

T1 sequence (P50579 whole entry): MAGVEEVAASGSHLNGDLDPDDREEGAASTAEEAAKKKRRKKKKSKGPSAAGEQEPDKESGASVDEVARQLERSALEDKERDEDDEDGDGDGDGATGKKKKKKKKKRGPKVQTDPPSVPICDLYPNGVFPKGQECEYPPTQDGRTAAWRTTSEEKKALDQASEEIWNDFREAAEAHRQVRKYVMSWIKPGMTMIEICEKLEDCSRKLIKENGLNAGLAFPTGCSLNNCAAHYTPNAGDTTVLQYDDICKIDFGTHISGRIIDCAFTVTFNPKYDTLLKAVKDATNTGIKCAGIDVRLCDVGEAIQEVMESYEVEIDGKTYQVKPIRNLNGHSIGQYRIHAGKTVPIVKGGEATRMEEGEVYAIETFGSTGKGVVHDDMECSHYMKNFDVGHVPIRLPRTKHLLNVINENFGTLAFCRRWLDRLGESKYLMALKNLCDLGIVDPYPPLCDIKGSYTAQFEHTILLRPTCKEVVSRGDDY
cathepsin S (CTSS), sequence (P25774 115-331): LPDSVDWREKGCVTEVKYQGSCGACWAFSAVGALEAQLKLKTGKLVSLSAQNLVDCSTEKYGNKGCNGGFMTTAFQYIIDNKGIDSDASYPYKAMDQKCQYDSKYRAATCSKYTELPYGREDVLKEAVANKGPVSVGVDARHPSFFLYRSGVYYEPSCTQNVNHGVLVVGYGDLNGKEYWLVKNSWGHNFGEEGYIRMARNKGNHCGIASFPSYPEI

## CO[C@@H]1[C@H](OC(=O)N[C@H]2CC[C@H](N)CC2)CC[C@]2(CO2)[C@H]1[C@@]1(C)O[C@@H]1CC=C(C)C.O=S(=O)(O)c1ccccc1 (relative stereo) [SDX-9402, Fumagill-6-yl N-(trans-4-aminocyclohexyl)carbamate benzenesulfonic acid salt]
[1]
  Off-target activity at receptors/transporters: No effect was observed
[2]
  Off-target activity at enzymes: No effect was observed

## CO[C@@H]1[C@H](OC(=O)NC(=O)CCl)CC[C@]2(CO2)[C@H]1[C@@]1(C)O[C@@H]1CC=C(C)C [TNP-470, O-(chloroacetyl-carbamoyl) fumagillol]
[3]; hallmark of irreversible enzyme inhibitors
  time dependence of IC50 against METAP2: time-dependent shifts in IC50
[4]
  Inhibition of METAP1 aminopeptidase activity: neither compound inhibited METAP1
[5]
  fold less potent than SDX-7539 in HUVEC growth: approximately 3 fold
[6]
  outgrowth of B16-F10 melanoma cells in the lungs: identical degree of inhibition
[7]
  potency in vitro, fold higher than the natural product fumagillin: 50 fold

## Glycine, N-(2-methyl-1-oxo-2-propen-1-yl)glycyl-L-phenylalanyl-L-leucyl-, 4-nitrophenyl ester, polymer with N-(2-hydroxypropyl)-2-methyl-2-propenamide, reaction products with (3R,4S,5S,6R)-5-methoxy-4-[(2R,3R)-2-methyl-3-(3-methyl-2-buten-1-yl)-2-oxiranyl]-1-oxaspiro[2.5]oct-6-yl N-(trans-4-aminocyclohexyl)carbamate [SDX-7320]
[8]
  long-term chemical stability: > 48 months
[9]
  particle size distribution Z-average: 10 nm
[10]
  release of SDX-7539 from SDX-7320 by cathepsin S: most active isoform; also recorded: highest activity
[11]
  release of SDX-7539 from SDX-7320 by cathepsins L, H, C, K, and B: catalytic activity against SDX-7320
[12]
  binding to METAP2 by competition ELISA: inactive
[3]; up to 10 μg/ml
  Inhibition of METAP2 aminopeptidase enzyme activity: inactive
[13]
  CSF levels of SDX-7539 when dosed as the PDC compared with unconjugated small molecule or TNP-470: marked reduction in CSF levels
[14]
  neurobehavioral FOB findings: No signs of abnormal CNS-related behavioral toxicity; also recorded: no significant behavioral abnormalities
[15]
  EO771 tumor growth: significantly inhibited tumor growth
[15]; anti-angiogenic activity
  CD31 staining of dissected EO771 tumors: reduced staining
[15]; anti-proliferative activity
  Ki67 staining of dissected EO771 tumors: reduced staining
[16]; every four days, two doses
  metastasis of MDA-MB-231 tumors (human DNA in lower chorioallantoic membrane): significantly inhibited metastasis
[16]; two days prior to termination
  MDA-MB-231 tumor blood vessel density (angiogenesis): significant decrease in blood vessel density
[17]
  inhibition of BT-474 tumor growth: significant, dose-dependent inhibition
[18]
  expression of hypoxia-regulated genes including HIF1α in BT-474 tumors: significantly reduced
